The list is not random: actives were taken first. Their share in the collection is about 2%.
Casp6 inh: inhibitors of human caspase-6; P55212; inhibition, % at 12.5 µM; 350,000 tested, 0.53% active; purified caspase-6, Z-VEID-R110 cleavage fluorescence;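 active = mean inhibition across replicates at least about 35%, with every replicate also reaching that limit, limit read from the data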
Target sequence (P55212 24-179 limits assumed): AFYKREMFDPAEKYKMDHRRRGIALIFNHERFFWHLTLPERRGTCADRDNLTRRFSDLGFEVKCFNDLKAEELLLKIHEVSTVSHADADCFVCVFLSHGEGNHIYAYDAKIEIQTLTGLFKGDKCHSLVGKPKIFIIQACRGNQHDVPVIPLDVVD
Target sequence (P55212 194-293 limits assumed): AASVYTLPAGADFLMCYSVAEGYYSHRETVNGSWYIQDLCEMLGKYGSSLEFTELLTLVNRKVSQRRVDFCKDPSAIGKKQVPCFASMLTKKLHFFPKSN
Xi reactivation: activators of X-chromosome reactivation in mouse fibroblasts; XiGFP mouse fibroblasts, % GFP-positive cells imaging, 3 d; cells co-treated with 5-aza-dC sensitizer; scaled so ellipticine positive control = 100%; activation, % at 7.58 µM; 360,000 tested, 0.055% active; AID 743238;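 active = mean normalized replicate activation at least 10% and every replicate at or above 10%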
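System: XiGFP fibroblasts, SV40-immortalized. Medium: DMEM plus 5-aza-dC sensitizer. Doses: single point. Timing: 3 d treatment, 15 min room-temperature fixation. Control set: ellipticine 6 µM.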
DENV2 CPE: inhibitors of DENV2 cytopathic effect. AID 651640. DENV2-infected cells, cytopathic effect rescue, plate reader. 350,000 tested, 1.7% active. CPE inhibition, % at 9.99 µM; in the data active = CPE inhibition above about 20%, passing the limit was not always enough; tested in BHK-21 cells
CaV13 ICDI inh: Primary screen for inhibitors of IQ motif and Ca2+-dependent inactivation inhibitor domain binding in CACNA1D, Förster resonance energy transfer in living cells, …. HEK cells, CFP/YFP FRET ICDI-IQ, plate reader, 10 min; percent FRET-ratio fall versus neutral wells. AID 743397. inhibition, % at 12.3 µM. 340,000 tested, 0.098% active;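 active = mean replicate inhibition of at least 30% and at least 1% of replicates passing that level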
FN deposit inh: fibronectin deposition inhibition | 350,000 tested, 0.086% active | AID 743247 | inhibition, % at 12.6 µM | AH1F fibroblasts, Alexa488-fibronectin deposition fluorescence, overnight;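 active = mean inhibition across replicates of 30% or more, regardless of how many single replicates reach that level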
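Assay system: AH1F fibroblast monolayer, labelled fibronectin deposition. Amount: 10000 cells per well. Also added: labelled fibronectin 24 nM. Compound: single-point pinned compound. Incubation: cell attachment 1 h, compound and FN exposure overnight. Detection: fluorescence after three HBSS washes, excitation 485 nm, emission 525 nm. Read-out: inhibition of fibronectin deposition signal.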
Large screens that a line does not name were inactive.

Oc1ccc(/C=N/N=C/c2ccc(O)c(O)c2)cc1O	Casp6 inh 68
CC(=O)N1C[C@@H]2C(c3ccccc3)[C@H](C1)N2CC(F)(F)F (stereo partly drawn)	none (no result: Casp6 inh, DENV2 CPE, CaV13 ICDI inh)
COc1cc(OC)c2ccc(=O)oc2c1C(CC(=O)N1CCCC1)c1ccc(N(C)C)cc1 (stereo not drawn)	none
C[C@@H]1CCCCO[C@H](CN(C)S(=O)(=O)c2ccccc2)[C@@H](C)CN([C@@H](C)CO)C(=O)c2cc(NS(=O)(=O)c3ccc(F)cc3)ccc2O1	DENV2 CPE 25.3 (no result: CaV13 ICDI inh)
C[C@H](CO)N1C[C@H](C)[C@@H](CN(C)C(=O)Nc2ccc3c(c2)OCO3)OCCCC[C@H](C)Oc2ccc(NC(=O)c3ccncc3)cc2C1=O	none (no result: CaV13 ICDI inh)
COc1ccc(N(C)S(=O)(=O)c2ccc(C)cc2)c([N+](=O)[O-])c1	none
COc1ccc2c3c(n(C)c2c1)[C@@H](CO)N(C(=O)Nc1ccc(F)cc1)CC31CN(S(=O)(=O)c2cccc(F)c2)C1	none (no result: Casp6 inh, DENV2 CPE, CaV13 ICDI inh, FN deposit inh)
CCN(C(=O)CSc1nncn1-c1ccccc1)C1CCS(=O)(=O)C1 (stereo not drawn)	DENV2 CPE 85
CCCC(=O)Nc1cc(OC)c(NC(=S)Nc2ccc(CC)cc2)cc1OC	none
CN1N=C(N)c2cn(C3OC(COP(=O)(O)O)C(O)C3O)c3ncnc1c23 (stereo not drawn)	Casp6 inh 46
O=C(/C=C\c1ccco1)Oc1cccc2cccnc12	Casp6 inh 60
C[C@H](CO)N1C[C@H](C)[C@H](CN(C)Cc2ccc(C(=O)Nc3ccccc3N)cc2)Oc2ccc(NC(=O)Cn3cnnn3)cc2CC1=O	DENV2 CPE 55 (no result: CaV13 ICDI inh, FN deposit inh)
C[C@H]1CN([C@@H](C)CO)C(=O)c2cc(C#CCN(C)C)cnc2O[C@@H]1CN(C)Cc1cccc(C(=O)O)c1	DENV2 CPE inconclusive (no result: CaV13 ICDI inh, FN deposit inh)
Cc1ccc(S(=O)(=O)N[C@@H]2CC[C@H](CC(=O)NCc3ccc(Cl)c(Cl)c3)O[C@@H]2CO)cc1	none (no result: CaV13 ICDI inh, FN deposit inh)
CCC(=O)N(C)C[C@@H]1Oc2cc(C#CCC3CCCC3)ccc2S(=O)(=O)N([C@@H](C)CO)C[C@@H]1C	none (no result: CaV13 ICDI inh, FN deposit inh)
O=C(C1CCC1)N1CC[C@@H]2[C@H](CO)Nc3ccc(C#Cc4ccc(F)cc4)cc3[C@@H]21	none (no result: CaV13 ICDI inh)
O=C(Cn1cncn1)c1ccc(Cl)cc1	none
CC(=O)N(C)C[C@H]1Oc2ccc(NS(C)(=O)=O)cc2CC(=O)N(C)C[C@H]1C	none (no result: Casp6 inh, DENV2 CPE, CaV13 ICDI inh)
Cc1ccc(S(=O)(=O)N(C)C[C@@H]2Oc3ccc(NC(=O)c4ccncc4)cc3C(=O)N([C@H](C)CO)C[C@H]2C)cc1	DENV2 CPE 31 (no result: CaV13 ICDI inh, FN deposit inh)
COc1ccccc1NC(=O)N[C@H]1CC[C@H](CCNS(=O)(=O)c2ccc(C)cc2)O[C@H]1CO	DENV2 CPE 22 (no result: CaV13 ICDI inh, FN deposit inh)
CC(C)C#Cc1cnc2c(c1)C(=O)N([C@@H](C)CO)C[C@@H](C)[C@@H](CN(C)C(=O)CC1CC1)O2	none (no result: CaV13 ICDI inh)
COCCN(C(=S)Nc1cccc(C)c1)C(C)c1cccs1 (stereo not drawn)	DENV2 CPE 30.4
CC(C)C[C@@H]1O[C@H](CCc2ccccc2)Cc2[nH]c(=S)[nH]c(=O)c21	none (no result: FN deposit inh)
CN1CCN(c2ncnc3c2ncn3[C@H]2CN(Cc3ccc(Cl)cc3)C[C@@H](CO)O2)CC1	DENV2 CPE 35
CC(C)c1cc(-c2cc(C(=O)NCc3ccccc3)on2)nc(NCC2CC2)n1	none
CCCCCCN(C(=O)CCCCCN1C(=O)NC(c2ccc(-c3ccccc3)cc2)C(C(=O)OCc2ccccc2)=C1C)C(C(=O)NCCCC)C1CCCCC1 (stereo not drawn)	none
COC(=O)C1=C(C)N(CC(C)C)C(=S)NC1c1cccc(F)c1 (stereo not drawn)	DENV2 CPE 56
COc1ccc(CN=C(C#N)C2=C(O)c3ccccc3C2=O)cc1	none
COc1ccc(S(=O)(=O)N[C@@H]2C=C[C@@H](CC(=O)NCCc3ccccc3)O[C@@H]2CO)cc1	DENV2 CPE 39.0 (no result: CaV13 ICDI inh, FN deposit inh)
